Screening results deposited in PubChem BioAssay by The Scripps Research Institute Molecular Screening Center.
GPR7 antagonist = GPR7 receptor antagonists, primary screen, cell-based, fluorescence, single concentration | GPR7-expressing cells, fluorescence antagonist assay | inhibition, % at 4.4 µM | 290,000 compounds, 1.1% hits | AID 1861, 2009; in the data active = inhibition above about 16%, passing the limit was not always enough;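 also: cells stimulated with the agonist NPW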
OX1R antag-1 = antagonists of human orexin 1 receptor (OX1R) | OX1R-expressing cells, FRET antagonist read-out | inhibition, % at 6.6 µM | 330,000 compounds, 1.8% hits | AID 485270, 2010; in the data active = inhibition mostly above about 38%, no sharp cut-off; inactive = mostly below about 40%
Target sequence (O43613 whole entry, looked up): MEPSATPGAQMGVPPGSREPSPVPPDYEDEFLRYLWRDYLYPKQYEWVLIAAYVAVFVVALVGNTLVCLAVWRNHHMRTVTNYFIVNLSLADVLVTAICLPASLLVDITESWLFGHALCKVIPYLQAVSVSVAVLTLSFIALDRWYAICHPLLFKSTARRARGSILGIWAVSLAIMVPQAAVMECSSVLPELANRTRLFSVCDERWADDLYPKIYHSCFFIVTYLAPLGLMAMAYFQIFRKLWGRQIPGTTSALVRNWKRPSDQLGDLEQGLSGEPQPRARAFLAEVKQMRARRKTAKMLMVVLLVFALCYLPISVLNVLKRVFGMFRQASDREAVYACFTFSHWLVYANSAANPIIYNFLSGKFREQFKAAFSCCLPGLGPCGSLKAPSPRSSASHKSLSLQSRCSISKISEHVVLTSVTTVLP
CHO parental Ca = ATP-evoked calcium signal inhibitors, parental CHO, primary screen, counter-screen for OX1R antagonist project, cell-based, fluorescence, Fluo-8 calcium dye; 330,000 compounds, 0.63% hits; inhibition, % at 5.6 µM; AID 463079, 2010; parental CHO-K1, ATP-induced calcium, Fluo-8 fluorescence;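 active = inhibition above that plate's mean sample inhibition plus 3 SD, cut at about 26% in these data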
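Assay system: parental CHO cells; Read-out basis: percent inhibition of ATP-evoked calcium rise, normalized to controls; Benchmarks: ATP and no-ATP DMSO wells; Compound dosing: single nominal dose of 5.6 µM per compound; Signal: Fluo-8 calcium dye fluorescence; Also added: ATP as calcium-mobilizing challenge; Repeats: singlicate.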
OX1R antag-2 = OX1R (HCRTR1) antagonists, primary screen, fluorescence, CHO/OX1R cells, Fluo-8 calcium, orexin A; Orexin/Hypocretin receptor type 1 (Homo sapiens), O43613; Fluo-8 calcium fluorescence; inhibition, % at 5 µM; 330,000 compounds, 0.43% hits; AID 434989, 2010;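 active = inhibition above its plate's threshold, mean inhibition of all tested compounds on the plate plus 3 SD, cut at about 37% in these data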
TAAR1 agonist = human TAAR1 agonists, primary screen, Fluo-8 calcium fluorescence, CHO RD-HGA16 cells. vehicle wells 0%, saturating PEA agonist 100%. Trace amine-associated receptor 1 (Homo sapiens), Q96RJ0. activation, % at 3 µM. 360,000 compounds, 0.99% hits. AID 624467, 2012;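 active = activation above the mean activation of all test compounds in the run plus 3 SD, cut at about 38% in these data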
Target sequence (Q96RJ0 whole entry, looked up): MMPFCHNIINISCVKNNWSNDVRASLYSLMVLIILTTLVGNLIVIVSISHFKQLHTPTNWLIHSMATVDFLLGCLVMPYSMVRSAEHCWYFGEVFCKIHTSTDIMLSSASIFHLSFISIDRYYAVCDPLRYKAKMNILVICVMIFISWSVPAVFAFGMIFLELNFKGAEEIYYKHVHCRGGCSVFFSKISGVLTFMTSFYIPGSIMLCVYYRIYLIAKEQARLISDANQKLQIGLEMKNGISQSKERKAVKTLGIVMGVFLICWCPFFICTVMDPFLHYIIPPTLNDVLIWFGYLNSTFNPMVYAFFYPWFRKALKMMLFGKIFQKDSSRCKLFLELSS
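System: CHO-derived RD-HGA16 cells with stable Gα16 and human TAAR1 / Times: 17-24 h plating, Fluo-8 75 min 37 °C, 30 min RT / Technique: calcium-sensitive Fluo-8 signal, excitation 470-495, emission 515-575 nm / Measure: % activation relative to PEA EC100 response / Benchmarks: DMSO and PEA EC100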
TAAR1 antagonist = human TAAR1 antagonists, primary screen, Fluo-8 calcium fluorescence, CHO RD-HGA16 cells | Trace amine-associated receptor 1 (Homo sapiens), Q96RJ0 | antagonist | inhibition, % at 3 µM | 360,000 compounds, 1.5% hits | AID 624466, 2012;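 active = inhibition above a per-plate cutoff, the mean inhibition of test compounds on that plate plus 3 SD, cut at about 49% in these data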
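Test system: CHO RD-HGA16 cells bearing hTAAR1 | Reagent: β-PEA, EC80 | Compound dosing: 3 µM, single point | Schedule: Dye loading 75 min at 37 °C, then 30 min room temperature | Signal: Calcium fluorescence with Fluo-8 | Evaluation: Percent inhibition of PEA-evoked calcium signal, max/basal emission ratio | Control set: DMSO-only wells and EC80 β-PEA-stimulated wells | Repeats: Singlicate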
TAAR1 nonsel count = nonselective antagonists in TAAR1 counter-screen cells, counter-screen for hTAAR1 antagonist project, cell-based, fluorescence, calcium; AID 651780, 2012; 2,400 compounds, 77% hits; inhibition, % at 3 µM; shares compounds with TAAR1 antagonist; counterscreen cell line, antagonist mode; in the data active = inhibition above about 22%;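 also: CHO-Ga16 host cells stimulated with ATP at an EC80 level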
TAAR1 antag conf = human TAAR1 antagonists, retest of hits, confirmation, cell-based, fluorescence | shares compounds with TAAR1 antagonist | TAAR1-expressing cells, fluorescence antagonist read-out | inhibition, % at 3 µM | 2,400 compounds, 40% hits | AID 651785, 2012; in the data active = inhibition above about 49%;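 also: CHO-Ga16 host cells challenged with agonist PEA near its EC80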
Ga16 nonsel ag = calcium activation in Ga16-expressing cells, counter-screen for TAAR1 antagonist project, cell-based, fluorescence. AID 651953, 2012. activation, % at 3 µM. 2,400 compounds, 18% hits. agonist counterscreen. shares compounds with TAAR1 antagonist; in the data active = activation above about 12%
TAAR1 ag count = TAAR1 activation by candidate antagonists – cell-based, fluorescence, counter-screen for TAAR1 antagonist project; shares compounds with TAAR1 antagonist; activation, % at 3 µM; AID 651955, 2012; hTAAR1 cell line, agonist mode; 2,400 compounds, 2% hits; in the data active = activation above about 37%;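 also: CHO cells stably expressing TAAR1 with calcium dye readout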
A number is an active result. Only some compounds are listed: those with a hit (about 4.6% of all), similar ones and a draw of the others.

`NC(=O)c1ccsc1NC(=O)COC(=O)/C=C/c1ccccc1` gave OX1R antag-1 inactive, CHO parental Ca inactive, OX1R antag-2 inactive, TAAR1 agonist inactive, TAAR1 antagonist 79.0, TAAR1 nonsel count 40.6, TAAR1 antag conf 74.2, Ga16 nonsel ag 17.1 and TAAR1 ag count inactive.
For O=C(N/N=C\c1cccc(F)c1)c1ccc(-c2ccccc2)cc1 the results were GPR7 antagonist inactive, TAAR1 agonist inactive, TAAR1 antagonist 57, TAAR1 nonsel count inactive, TAAR1 antag conf inactive, Ga16 nonsel ag inactive and TAAR1 ag count inactive.
`COc1ccc(-c2cc(C(=O)NCc3ccco3)c3ccccc3n2)cc1` gave GPR7 antagonist inactive, OX1R antag-1 inactive, CHO parental Ca inactive, OX1R antag-2 inactive, TAAR1 agonist inactive, TAAR1 antagonist 48.8, TAAR1 nonsel count inactive, TAAR1 antag conf inactive, Ga16 nonsel ag inactive and TAAR1 ag count inactive.
For CC(C)(C)C(=O)O/N=C(\N)c1c(Cl)cccc1Cl the results were GPR7 antagonist inactive, OX1R antag-1 inactive, CHO parental Ca inactive, OX1R antag-2 inactive, TAAR1 agonist inactive and TAAR1 antagonist inactive.
`CC(=O)c1cccc(NC(=O)c2cccc3c(-c4cccnc4)coc23)c1` gave TAAR1 agonist inactive, TAAR1 antagonist 75, TAAR1 nonsel count 31, TAAR1 antag conf 52, Ga16 nonsel ag inactive and TAAR1 ag count inactive.
For COc1ccc(CN(CCO)CCO)cc1[N+](=O)[O-] the results were GPR7 antagonist inactive, OX1R antag-1 inactive, CHO parental Ca inactive, OX1R antag-2 inactive, TAAR1 agonist inactive and TAAR1 antagonist inactive.
CSc1ccccc1OCc1cc(C(=O)NCc2ccc(C)s2)no1 was read as GPR7 antagonist inactive, OX1R antag-1 inactive, CHO parental Ca inactive, OX1R antag-2 inactive, TAAR1 agonist inactive and TAAR1 antagonist inactive.
For COc1cccc(-c2cc(C(=O)Nc3ccncc3)c3ccccc3n2)c1 the results were GPR7 antagonist inactive, OX1R antag-1 inactive, CHO parental Ca inactive, OX1R antag-2 inactive, TAAR1 agonist inactive and TAAR1 antagonist inactive.
Cn1cnc([N+](=O)[O-])c1S(=O)(=O)Oc1cccc2ccccc12 was read as TAAR1 agonist inactive and TAAR1 antagonist inactive.
`COc1cc(NC(=O)c2ccccc2Cl)ccc1NC(=O)c1cccs1` gave GPR7 antagonist inactive, OX1R antag-1 inactive, CHO parental Ca inactive, OX1R antag-2 inactive, TAAR1 agonist inactive and TAAR1 antagonist inactive.
`Cc1ccccc1N(CC(=O)NC1CCCCC1)C(=O)CNC(=O)c1cccs1` gave GPR7 antagonist inactive, OX1R antag-1 inactive, CHO parental Ca inactive, OX1R antag-2 inactive, TAAR1 agonist inactive and TAAR1 antagonist inactive.
COc1cc(C)cc(OC)c1OCC(=O)Nc1cc(C)on1 was read as OX1R antag-1 inactive, CHO parental Ca inactive, OX1R antag-2 inactive, TAAR1 agonist inactive, TAAR1 antagonist 88.2, TAAR1 nonsel count inactive, TAAR1 antag conf inactive, Ga16 nonsel ag inactive and TAAR1 ag count inactive.
For Cn1cc(SCC(=O)N2CCN(c3ccccc3)CC2)c2ccccc21 the results were GPR7 antagonist inactive, OX1R antag-1 inactive, CHO parental Ca inactive, OX1R antag-2 inactive, TAAR1 agonist inactive and TAAR1 antagonist inactive.
For COc1ccc(N2CCN(CC(=O)Nc3ccccc3C(=O)NC(C)c3ccccc3)CC2)cc1 (centres undefined) the results were TAAR1 agonist inactive, TAAR1 antagonist 61, TAAR1 nonsel count inactive, TAAR1 antag conf inactive, Ga16 nonsel ag inactive and TAAR1 ag count inactive.
Screening COc1ccc2c(c1)c(=O)oc1cc(OC(C(=O)O)c3ccccc3)ccc12 (centres undefined) returned GPR7 antagonist inactive, OX1R antag-1 inactive, CHO parental Ca inactive, OX1R antag-2 inactive, TAAR1 agonist inactive, TAAR1 antagonist 103.9, TAAR1 nonsel count inactive, TAAR1 antag conf inactive, Ga16 nonsel ag inactive and TAAR1 ag count inactive.
Screening COc1cc(NC(=O)c2cc3ccccc3cc2OC)ccc1NC(=O)c1cccs1 returned GPR7 antagonist inactive, OX1R antag-1 inactive, CHO parental Ca inactive, OX1R antag-2 inactive, TAAR1 agonist inactive, TAAR1 antagonist 85, TAAR1 nonsel count 23, TAAR1 antag conf 51, Ga16 nonsel ag inactive and TAAR1 ag count inactive.
Screening CC(C)[C@H](NC(=O)c1ccccc1)C(=O)OCC(=O)/C=C1/N(C)c2ccccc2C1(C)C returned GPR7 antagonist inactive, OX1R antag-1 inactive, CHO parental Ca inactive, OX1R antag-2 inactive, TAAR1 agonist inactive, TAAR1 antagonist 71, TAAR1 nonsel count 41, TAAR1 antag conf 55, Ga16 nonsel ag inactive and TAAR1 ag count inactive.
Screening CC(OC(=O)[C@@H]1CCCN1C(=O)c1cccs1)C(=O)Nc1cccc([N+](=O)[O-])c1 (some centres undefined) returned OX1R antag-1 inactive, CHO parental Ca inactive, OX1R antag-2 inactive, TAAR1 agonist inactive, TAAR1 antagonist 66, TAAR1 nonsel count 42, TAAR1 antag conf inactive, Ga16 nonsel ag 13 and TAAR1 ag count inactive.
Screening COc1cc(/C=N/NC(=O)c2ccccn2)ccc1OC(=O)c1ccccc1Br returned GPR7 antagonist inactive, OX1R antag-1 inactive, CHO parental Ca inactive, OX1R antag-2 inactive, TAAR1 agonist inactive, TAAR1 antagonist 70, TAAR1 nonsel count 35, TAAR1 antag conf 53, Ga16 nonsel ag inactive and TAAR1 ag count inactive.
